Assay results reported in ChEMBL document CHEMBL1795242, “Peptidomimetic inhibitors of bacterial peptide deformylase” (Bioorg Med Chem Lett, 2011).
In brackets after ≈: the same amount, converted by molar mass.

Assays:
Peptide deformylase = biological target: T1, Peptide deformylase (Escherichia coli, UniProt Q9JN24); experiment: Inhibition of Escherichia coli nickel containing peptide deformylase
T1 sequence (Q9JN24 whole entry): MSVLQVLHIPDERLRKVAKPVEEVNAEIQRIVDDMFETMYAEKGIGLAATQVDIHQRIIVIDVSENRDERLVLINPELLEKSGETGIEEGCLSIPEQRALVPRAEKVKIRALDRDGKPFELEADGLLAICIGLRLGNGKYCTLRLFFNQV

Streptococcus pneumoniae = experiment: Antibacterial activity against Streptococcus pneumoniae; format: functional
How it was run: (§1)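 MIC against respiratory-tract-infection pathogens: Gram-positive S. pneumoniae and Gram-negative H. influenzae and M. catarrhalis. Where more than one strain was tested, the MIC is given as a range across strains. The minimum number of strains was 3 for H. influenzae and 1 for M. catarrhalis.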

Haemophilus influenzae = experiment: Antibacterial activity against Haemophilus influenzae; format: functional; how it was run: as §1
Moraxella catarrhalis = experiment: Antibacterial activity against Moraxella catarrhalis; format: functional; how it was run: as §1
[1] = biological target: T2, Peptide deformylase (Escherichia coli) (UniProt Q9JN24); experiment: Inhibition of Escherichia coli nickel containing peptide deformylase at 1 uM
T2 sequence (whole entry): T1 sequence (Q9JN24 whole entry)

SMILES | IC50 (Peptide deformylase) [nM] | MIC (Streptococcus pneumoniae) [µg/mL] | MIC (Haemophilus influenzae) [µg/mL] | MIC (Moraxella catarrhalis) [µg/mL] | inhibition [1] [%]
O=CN(O)C[C@@H](CC1CCCC1)C(=O)N1CCCCN1C(=O)c1ccco1 | 5 | 0.5 (≈ 1.32 µM) | < 0.125 | < 0.125 | –
O=CN(O)C[C@@H](CC1CCCC1)C(=O)N1CCCCN1C(=O)Cc1ccccc1 | 60 | 0.5 (≈ 1.25 µM) | 0.25 (≈ 0.623 µM) | – | –
O=CN(O)C[C@@H](CC1CCCC1)C(=O)N1CCCCN1C(=O)c1ccccc1 | 500 | 0.5 (≈ 1.29 µM) | 1 (≈ 2.58 µM) | – | –
CC(C)(C)OC(=O)N1CCCCN1C(=O)[C@H](CC1CCCC1)CN(O)C=O | 9 | 4 (≈ 10.4 µM) | 1 (≈ 2.61 µM) | – | –
O=CN(O)C[C@@H](CC1CCCC1)C(=O)N1CCCCN1C(=O)Nc1ccc(F)cc1 | 10 | 4 (≈ 9.51 µM) | < 0.125 | – | –
COCC(=O)N1CCCCN1C(=O)[C@H](CC1CCCC1)CN(O)C=O | 200 | 1 (≈ 2.81 µM) | 0.25 (≈ 0.703 µM) | – | –
O=CN(O)C[C@@H](CC1CCCC1)C(=O)N1CCCN1C(=O)Nc1ccc(F)cc1 | 10 | 8 (≈ 19.7 µM) | < 0.125 | – | –
O=CN(O)C[C@@H](CC1CCCC1)C(=O)N1CCCN1C(=O)C1CCCCC1 | 40 | – | 4 (≈ 10.5 µM) | – | –
O=CN(O)C[C@@H](CC1CCCC1)C(=O)N1CCCN1C(=O)Nc1ccc(C(F)(F)F)cc1 | 30 | 2 (≈ 4.38 µM) | 2 (≈ 4.38 µM) | 0.06 (≈ 0.131 µM) | –
O=CN(O)C[C@@H](CC1CCCC1)C(=O)N1CCCCN1C(=O)c1cccnc1 | – | – | – | – | 40
COCC(=O)N1CCCN1C(=O)[C@H](CC1CCCC1)CN(O)C=O | 60 | – | 1 (≈ 2.93 µM) | – | –
O=C(C[C@@H](CC1CCCC1)C(=O)N1CCCCN1C(=O)c1ccco1)NO | 8 | 2 (≈ 5.3 µM) | 0.06 (≈ 0.159 µM) | 0.06 (≈ 0.159 µM) | –
O=CN(O)C[C@@H](CC1CCCC1)C(=O)N1CCCN1C(=O)c1ccoc1 | 10 | – | 1 (≈ 2.75 µM) | – | –
COc1cccc(NC(=O)N2CCCCN2C(=O)[C@H](CC2CCCC2)CN(O)C=O)c1 | 20 | 2 (≈ 4.62 µM) | < 0.125 | – | –
COc1ccc(C(=O)N2CCCCN2C(=O)[C@H](CC2CCCC2)CN(O)C=O)cc1 | 100 | 0.5 (≈ 1.2 µM) | 1 (≈ 2.4 µM) | – | –
O=CN(O)C[C@@H](CC1CCCC1)C(=O)N1CCCN1C(=O)Cc1ccccc1 | 30 | 4 (≈ 10.3 µM) | 2 (≈ 5.16 µM) | – | –
O=CN(O)C[C@@H](CC1CCCC1)C(=O)N1CCCCN1C(=O)c1ccc(F)cc1 | 60 | 0.5 (≈ 1.23 µM) | 0.5 (≈ 1.23 µM) | – | –

SMILES | IC50 (Peptide deformylase) [nM] | MIC (Streptococcus pneumoniae) [µg/mL] | MIC (Haemophilus influenzae) [µg/mL] | MIC (Moraxella catarrhalis) [µg/mL] | inhibition [1] [%]
O=C(C[C@@H](CC1CCCC1)C(=O)N1CCCCN1C(=O)Nc1ccccc1)NO | 20 | 4 (≈ 9.94 µM) | 1 (≈ 2.48 µM) | – | –
O=CN(O)C[C@@H](CC1CCCC1)C(=O)N1CCCN1C(=O)Nc1ccccc1 | 10 | 4 (≈ 10.3 µM) | < 0.125 | – | –
COc1cccc(NC(=O)N2CCCN2C(=O)[C@H](CC2CCCC2)CN(O)C=O)c1 | 10 | 4 (≈ 9.56 µM) | < 0.125 | – | –
O=CN(O)C[C@@H](CC1CCCC1)C(=O)N1CCCN1C(=O)c1ccccc1 | 70 | – | 2 (≈ 5.36 µM) | – | –
O=CN(O)C[C@@H](CC1CCCC1)C(=O)N1CCCCN1C(=O)c1ccncc1 | 300 | 2 (≈ 5.15 µM) | 2 (≈ 5.15 µM) | – | –
CC(C)(C)OC(=O)N1CCCN1C(=O)[C@H](CC1CCCC1)CN(O)C=O | 30 | 8 (≈ 21.7 µM) | 0.5 (≈ 1.35 µM) | < 0.125 | –
O=CN(O)C[C@@H](CC1CCCC1)C(=O)N1CCCCN1C(=O)Nc1ccccc1 | 20 | 2 (≈ 4.97 µM) | < 0.125 | – | –
O=CN(O)C[C@@H](CC1CCCC1)C(=O)N1CCCCN1C(=O)Nc1ccc(C(F)(F)F)cc1 | 9 | – | 0.25 (≈ 0.531 µM) | – | –
COc1ccc(C(=O)N2CCCN2C(=O)[C@H](CC2CCCC2)CN(O)C=O)cc1 | 50 | 4 (≈ 9.91 µM) | 16 (≈ 39.7 µM) | – | –
O=CN(O)C[C@@H](CC1CCCC1)C(=O)N1CCCN1C(=O)c1ccco1 | 30 | 4 (≈ 11 µM) | < 0.125 | < 0.125 | –
O=CN(O)C[C@@H](CC1CCCC1)C(=O)N1CCCCN1C(=O)c1ccoc1 | 6 | 0.5 (≈ 1.32 µM) | 0.125 (≈ 0.331 µM) | < 0.03 | –
O=CN(O)C[C@@H](CC1CCCC1)C(=O)N1CCCN1C(=O)c1ccncc1 | 60 | 16 (≈ 42.7 µM) | 2 (≈ 5.34 µM) | – | –
O=CN(O)C[C@@H](CC1CCCC1)C(=O)N1CCCN1C(=O)c1cccnc1 | 300 | – | 2 (≈ 5.34 µM) | – | –
O=CN(O)C[C@@H](CC1CCCC1)C(=O)N1CCCCN1C(=O)C1CCCCC1 | 200 | 0.5 (≈ 1.27 µM) | 4 (≈ 10.2 µM) | – | –
O=CN(O)C[C@@H](CC1CCCC1)C(=O)N1CCCN1C(=O)c1ccc(F)cc1 | 20 | – | 4 (≈ 10.2 µM) | – | –
COc1ccccc1NC(=O)N1CCCCN1C(=O)[C@H](CC1CCCC1)CN(O)C=O | 10 | 4 (≈ 9.25 µM) | 0.5 (≈ 1.16 µM) | – | –
COc1ccccc1NC(=O)N1CCCN1C(=O)[C@H](CC1CCCC1)CN(O)C=O | 7 | 8 (≈ 19.1 µM) | 1 (≈ 2.39 µM) | 0.25 (≈ 0.597 µM) | –
